Source: PubChem BioAssay (several laboratories)
MsrA inh = inhibits bovine methionine sulfoxide reductase A; purified bovine MsrA, absorbance read-out; inhibition, % at 15.5 µM; actives 0.75% (n = 360,000); AID 651718; in the data active = inhibition above about 4.5%;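 note: 0% = vehicle wells with enzyme and 100% = reference inhibitor wells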
MT1-MMP act inh = inhibitors of human MT1-MMP activation | HT1080 RFP-PRO-GFP cells, GFP/RFP ratio fluorescence, overnight; percent of plate control window, DMSO zero | GFP/RFP ratio change, % at 20 µM | actives 0.061% (n = 360,000) | AID 651647;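 active = GFP/RFP ratio change of at least 30% with cell ATP level not reduced by more than half and red fluorescence within 50% of control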
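Assay system: HT1080 RFP-PRO-GFP cells | Dosing: 20 µM single dose, 1% DMSO | Incubation: Cells overnight before dosing, compound overnight, 37 °C, 5% CO2 | Evaluation: GFP/RFP fluorescence ratio | Control set: DMSO-only wells and HT1080 RFP-L50D-GFP cell wells as references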
SKN-1 inh = C. elegans SKN-1 inhibition | inhibition, % at 21.8 µM | C. elegans VP596 Pgst-4::GFP/RFP ratio, acrylamide-induced, 24 h | actives 0.49% (n = 360,000) | AID 624304;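 active = interference check ratio from 0.5 to 1.5 plus GFP to RFP signal ratio inhibition reaching or exceeding a fixed threshold, cut at about 30% in these data, passing the limit was not always enough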
beta cell repl = inducers of beta-cell replication in MIN6 cells. MIN6 cells proliferation, ATPlite luminescence, 48 h; cells starved in 0.2% serum; 100% = growth in 10% serum. proliferation, % at 10 µM. actives 0.29% (n = 330,000). AID 2380;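 active = compounds whose signal lies at least 3.5 SD above the mean of all wells on their plate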;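 note: 0% = DMSO-treated cells in low-serum medium and 100% = 10% serum control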
MsrA act = activates bovine MsrA enzyme. purified bovine MsrA, absorbance read-out. activation, % at 10.6 µM. actives 0.3% (n = 360,000); in the data active = activation above about 7.5%;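 note: 0% = vehicle and 100% = reference activator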
DAGLB inhibitor = blocks human DAGLB lipase activity. AID 504411. actives 0.059% (n = 340,000). HEK293T DAGLB membrane lysate, EnzChek fluorogenic substrate. inhibition, % at 5.17 µM; in the data active = inhibition above about 34%;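 note: 0% = enzyme with vehicle and 100% = wells lacking enzyme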
Target sequence (Q8NCG7 whole entry, looked up): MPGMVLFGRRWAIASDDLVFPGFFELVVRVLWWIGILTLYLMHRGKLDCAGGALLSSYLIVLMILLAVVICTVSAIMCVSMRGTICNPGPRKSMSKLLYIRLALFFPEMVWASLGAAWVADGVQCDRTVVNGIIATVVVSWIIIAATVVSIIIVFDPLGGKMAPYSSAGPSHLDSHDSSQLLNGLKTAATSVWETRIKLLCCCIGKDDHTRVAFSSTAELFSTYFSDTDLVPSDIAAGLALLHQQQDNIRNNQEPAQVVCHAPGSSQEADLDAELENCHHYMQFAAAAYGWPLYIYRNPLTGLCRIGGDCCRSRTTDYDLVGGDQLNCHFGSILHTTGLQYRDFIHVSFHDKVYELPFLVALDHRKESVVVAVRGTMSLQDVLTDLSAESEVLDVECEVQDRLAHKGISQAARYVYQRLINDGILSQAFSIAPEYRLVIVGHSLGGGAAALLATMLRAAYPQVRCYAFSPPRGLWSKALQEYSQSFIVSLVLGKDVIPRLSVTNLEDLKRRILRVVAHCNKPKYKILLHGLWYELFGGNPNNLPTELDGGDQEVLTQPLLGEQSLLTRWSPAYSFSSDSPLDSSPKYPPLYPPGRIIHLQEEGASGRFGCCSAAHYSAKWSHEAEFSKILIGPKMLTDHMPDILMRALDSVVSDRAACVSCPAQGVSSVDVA
An asterisk follows results filed as active; nt = not tested or not shown. Hits are enriched below; roughly 1.8% of the tested compounds scored in any of these assays.

SMILES	MsrA inh	MT1-MMP act inh	SKN-1 inh	beta cell repl	MsrA act	DAGLB inhibitor
CCc1c(C)nc2cc(-c3ccccc3)[nH]n2c1=O	1	-9	36*	-3	-3	-3
Cc1ccc(NC(=O)COC(=O)Cc2ccc(Br)cc2)cc1S(=O)(=O)N1CCOCC1	-1	4	15	-2	-2	-4
C#CCN1C(=O)[C@]2(OCCC=C[C@H]2C)c2ccccc21	0	nt	nt	nt	nt	nt
O=C(CNc1ccc(Br)cc1)c1ccccc1	-1	-2	36*	-2	-1	-2
CCCCCOC(=O)c1ccc(NC(=O)c2ccco2)cc1	1	-1	71*	-6	-1	-1
C#CCSc1ncc(-c2ccccc2)cn1	0	5	90*	-2	0	-9
S=C(N/N=C/c1ccccc1Cl)Nc1ccccc1	3	0	5	-4	-12	0
Cc1ccc(C)c(NC(=O)c2sc(Cl)nc2-c2ccccc2)c1	0	0	48*	-2	2	-9
c1ccc(CSc2ncnc3ccccc23)cc1	1	-8	59*	2	-2	-4
COc1ccc(N(C(=O)CNC(=O)c2ccco2)C(C(=O)NC2CCCCC2)c2cccnc2)cc1 (stereo not drawn)	-1	-2	38*	-2	-2	2
O=C(Cn1cc(COc2ccc(Br)cc2[N+](=O)[O-])nn1)c1ccc(O)cc1	4.6*	4	-11	nt	-5	-3
O=C(NC1CC1)c1cc(-c2ccc(Br)cc2)nc2ccccc12	1	-7	36*	0	-3	-3
Cc1cc(F)ccc1S(=O)(=O)N1CCCOC1CNC(=O)C(=O)NCc1ccc2c(c1)OCO2 (stereo not drawn)	-1	2	37*	3	-2	3
CCOC(=O)[C@]12CCC=C1N(Cc1ccc3c(c1)OCO3)C(=O)[C@H](CC(=O)N1CCOCC1)C2	-1	2	6	nt	2	nt
COc1cccc(CNS(=O)(=O)c2ccccc2Br)c1	0	nt	nt	nt	nt	nt
CCOc1ccc(-c2nnc(-c3cccs3)o2)cc1	0	0	70*	0	-1	-19
COCCNC(=O)Cn1nc(-c2ccc(Cl)cc2)c2ccccc2c1=O	0	-5	8	-3	-5	-1
O=c1c2ccccc2oc2ccc(-c3ccc4cc[nH]c4c3)cc12	nt	11	70*	-1	-2	-3
CC(CC(=O)N(C)CC(=O)Nc1ccc(N2CCOCC2)cc1)c1ccccc1 (stereo not drawn)	1	4	3	-2	-4	1
Cc1cc(C)c(C(CC(=O)c2cccs2)C(C#N)C#N)c(C)c1 (stereo not drawn)	1	-8	-1	-6	-4	12
CC(C)CNc1cccc2c1S(=O)(=O)N[C@@H](Cc1ccccc1)CO2	0	nt	nt	nt	nt	nt
CC/C(=C/c1sc2ccc(C)cc2[n+]1CCO)SC	3	-6	7	-6	-4	1
O=C(Nc1nc2ccc(Cl)cc2s1)c1ccco1	3	1	6	-3	-7	1
CC(CC(=O)Nc1cccnc1)c1ccccc1 (stereo not drawn)	0	0	-9	0	-4	0
CCCCCOc1ccccc1C(=O)NCCC(=O)O	2	0	38*	1	-3	2
SMILES	MsrA inh	MT1-MMP act inh	SKN-1 inh	beta cell repl	MsrA act	DAGLB inhibitor
c1c2c(cc3sc(N4CCOCC4)nc13)OCCO2	-1	-4	-5	-5	-2	-2
Brc1ccc2oc(-c3ccn[nH]3)cc2c1	-3	2	39*	-3	-2	nt
COc1cc(CNC2CCCC2)cc(Cl)c1OCc1ccccc1Cl	nt	-15	17	-7	-2	0
Cc1c(NC(=O)CSc2ccc3c(c2)OCCO3)c(=O)n(-c2ccccc2)n1C	2	0	44*	0	2	0
COc1ccc2nc(SCC(=O)Nc3ccc(S(=O)(=O)N4CCCC4)cc3)c(C#N)cc2c1	0	-42	40*	-3	-3	0
Cc1cc2cc(CNC(=O)Nc3ccccc3)ccc2n1C	1	41	38*	-1	-6	5
CN(C)c1ccc(/C=N/NC(=O)c2ccc(CN3CCOCC3)cc2)cc1Br	2	3	-11	0	-14	nt
CCOc1ccc2c(c1)-c1c(ssc1=S)C(C)(C)N2C(=O)CSC1=NCCS1	2	-1	13	-4	-1	20
COC(=O)c1cc(Br)c(=O)n(Cc2ccco2)c1	0	0	-8	2	0	3
Cc1nc(SCC(=O)NNC(=O)c2ccc(F)cc2)c2ccccc2n1	1	-3	-7	1	-12	-4
COc1cc(CNC(C)c2ccccc2)cc(Br)c1OCc1ccc(F)cc1 (stereo not drawn)	-1	-7	66*	-4	-10	-13
COc1cc(OC)c(-c2sc(Nc3ccccc3)n[n+]2-c2ccc(F)cc2)cc1OC	4.6*	-1	-5	-1	-11	-1
Cc1ccc(Cc2c(-c3ccc(C)cc3)nc3c(Cl)cc(C(F)(F)F)cn23)cc1	nt	-5	19	nt	-1	nt
O=C(Nc1ccc(Cl)cn1)c1ccccc1F	0	4	59*	-2	-1	-6
C(=C\c1ccc2ccccc2n1)/c1ccccc1	1	4	84*	-3	-3	-9
COCCN1CCCc2nc(-c3ccc(F)cc3)ccc21	0	nt	nt	nt	nt	nt
Cc1ccc(F)cc1NC(=O)COC(=O)C1CC2CCCC(C1)C2=O (stereo not drawn)	0	-1	0	nt	-1	-2
O=C(Nc1nc2c(s1)CCc1ccccc1-2)c1ccco1	1	-4	41*	-1	-6	-4
COCc1cc(N2CCNC[C@@H]2C)ccc1N1CCS(=O)(=O)CC1	-1	nt	nt	nt	nt	nt
CCN1C(c2ccccc2)=C(c2ccccc2)S/C1=C\C=C1/SC(=S)N(C)C1=O	0	31	50*	-3	-4	14
CCOC(=O)c1sc(N/N=C/c2ccc(N(C)C)cc2)nc1C	2	5	18	-2	-6	1
COC(=O)c1ccc(CSc2nc3ccccc3o2)cc1	0	10	40*	-3	-11	-12
CCNC(=O)O/N=C(\C)c1sc(-c2ccc(Cl)cc2)nc1C	4.6*	-1	2	0	-4	-11
COc1cc(CNC(C)(C)CO)cc(Br)c1OCc1ccc(Cl)cc1	1	-16	55*	-7	3	1
Cc1ccc(NC(=O)n2ncc3c(C)cccc32)cc1F	0	-4	7	-3	-4	-2
CC1(Cc2ccc(OC(F)(F)F)cc2)C(=O)Nc2ccc(OC(F)(F)F)cc21 (stereo not drawn)	0	0	38*	nt	-2	nt
CCn1c2ccc(F)cc2c2nc3ccccc3nc21	1	-1	40*	0	-3	-10
Cc1cccc(N=c2c([N+](=O)[O-])nn(-c3ccc(Cl)cc3)n2O)c1	0	5	-5	-3	-1	3
